One assay deals with Tumor necrosis factor (Homo sapiens, UniProt P01375). The assay can be described thus: The compound was tested in vitro for inhibitory activity against Tumor necrosis factor alpha from human PMBC cell line by ELISA test. In kind it is functional, cell-based. Summed up:
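PBMC isolated from heparinized normal human blood by Ficoll-Histopaque, cultured in RPMI 1640 with 20% autologous plasma and L-glutamine. Compounds were added at 2× in an equal volume, 60 min preincubation, then LPS stimulation. Supernatant was taken 18 h later. TNFα sandwich ELISA (2 µg/mL mouse anti-human capture, BSA block, 2 h at 37 °C), standard curve. IC50 is the µM concentration giving 50% inhibition versus control; a subset was run in ≥3 separate experiments.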

In another assay the test system is Jurkat. The assay can be described thus: Cell toxicity against jurkat cells determined using MTT assay. It counts as functional, cell-based. The settings on record: Homo sapiens. Summed up:
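Jurkat cells, MTT (3-[4,5-dimethylthiazol-2-yl]-2,5-diphenyltetrazolium bromide) read-out. The value is the µM concentration that inhibited growth by 50% of control.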
For orientation: Tetrazolium assays rely on reduction of a dye to a coloured formazan, in cell work by metabolically active cells.

Usually IC50 stands for the concentration needed to halve the response being measured. High values mean weaker potency in that assay, low ones greater potency in that assay.

Chain of Tumor necrosis factor (P01375 whole entry): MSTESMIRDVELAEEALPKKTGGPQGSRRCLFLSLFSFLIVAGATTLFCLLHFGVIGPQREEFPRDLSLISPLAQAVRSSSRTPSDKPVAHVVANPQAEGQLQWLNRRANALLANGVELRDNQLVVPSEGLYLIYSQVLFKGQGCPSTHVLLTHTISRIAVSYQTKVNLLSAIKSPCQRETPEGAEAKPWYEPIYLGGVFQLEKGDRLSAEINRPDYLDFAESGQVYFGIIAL

In turn, `CCOC(=O)CCCOc1nc(Nc2ccc(Br)cc2)nc2cc(OC)c(OC)cc12` came in with a 50% inhibitory concentration (IC50) against Tumor necrosis factor of over 25 µM.

In the case of `CCOC(=O)CCCN1CNc2cc(N)ccc2C1=O`, the 50% inhibitory concentration (IC50) with Jurkat is over 50 µM; against Tumor necrosis factor it was 5 µM.

For the molecule `CCOC(=O)CCCn1cnc2ccc([N+](=O)[O-])cc2c1=O`, on Tumor necrosis factor, the IC50 is over 25 µM.

At Tumor necrosis factor, `CCOC(=O)CCCOc1nc(N(C)C)nc2cc(OC)c(OC)cc12` yielded an IC50 of over 25 µM.

In the case of `CCOC(=O)CCCn1cnc2cc(OC)c(OC)cc2c1=O`, the IC50 in the assay with Jurkat and against Tumor necrosis factor was 3 µM throughout.

For the molecule `CCOC(=O)CCCn1cnc2cc(Cl)ccc2c1=O`, on Tumor necrosis factor, the IC50 was over 25 µM.

In the case of `CCOC(=O)CCCn1cnc2cc(N)ccc2c1=O`, the IC50 was found to be 13 µM in the assay with Jurkat and 9 µM against Tumor necrosis factor.

Take `CCOC(=O)CCCn1cc(C#N)c2cc(OC)c(OC)cc2c1=O`: the figures for the IC50 in the assay on Jurkat and against Tumor necrosis factor were 10 µM and 5 µM, respectively.

As to `CCOC(=O)CCCn1cnc2cc(OC)c(OC)c(Cl)c2c1=O`, the results for the IC50 in the assay with Jurkat and on Tumor necrosis factor were 89 µM and 22 µM, respectively.

Molecule `CCOC(=O)CCCn1c(Nc2ccc(N=[N+]=[N-])cc2)nc2cc(OC)c(OC)cc2c1=O` showed an IC50 against Tumor necrosis factor of over 50 µM.

At Tumor necrosis factor, `CCOC(=O)CCCn1cnc2ccc(Br)cc2c1=O` showed an IC50 of over 25 µM.

On Tumor necrosis factor, `COc1cc2ccnc(Nc3ccccc3)c2cc1OC` showed an IC50 of over 100 µM.

For the molecule `CCOC(=O)CCCn1cc(Br)c2cc(O)c(O)cc2c1=O`, the results for the IC50 in the assay with Jurkat and on Tumor necrosis factor were 11 µM and 1 µM, respectively.

At Tumor necrosis factor, `COc1cc2ccn(CCCC(=O)O)c(=O)c2cc1OC` yielded an IC50 of over 100 µM.

Take `CCOC(=O)CCCn1cc(F)c2cc(OC)c(OC)cc2c1=O`: the IC50 against Tumor necrosis factor stood at 20 µM.

`CCOC(=O)CCCn1cc(F)c2c(F)c(OC)c(OC)cc2c1=O` showed an IC50 on Tumor necrosis factor of over 100 µM.

In the case of `CCOC(=O)CCCn1ccc2cc(OC(=O)OCC)c(OC(=O)OCC)cc2c1=O`, the IC50 with Jurkat came out at 40 µM; against Tumor necrosis factor it was 11 µM.

With `CCOC(=O)CCCCn1cnc2cc(OC)c(OC)cc2c1=O`, the IC50 with Jurkat is 8 µM; on Tumor necrosis factor, 6 µM.

For `CCOC(=O)CCCn1cnc2cc(OC)c(OC)c(N)c2c1=O` [listing 1 of 2 here], the values for the IC50 with Jurkat and on Tumor necrosis factor were over 100 µM and 20 µM, respectively.

`CCOC(=O)CCCn1c(Cl)nc2cc(OC)c(OC)cc2c1=O` came in with an IC50 against Tumor necrosis factor of 48 µM.

As to `COc1cc2ccnc(Nc3ccc(Cl)cc3)c2cc1OC`, at Tumor necrosis factor, the midpoint of inhibition, the IC50, lay at 35 µM.

On to `CCOC(=O)CCCn1cnc2cc(F)c(F)cc2c1=O`, for which, at Tumor necrosis factor, the IC50 was over 25 µM.

On to `CCOC(=O)CCCn1ccc2cc(OC)c(OC)cc2c1=O`, for which the IC50 is over 50 µM in the assay with Jurkat and 5 µM against Tumor necrosis factor.

In turn, `CCOC(=O)CCCn1cc(N)c2cc(OC)c(OC)cc2c1=O` registered an IC50 at Tumor necrosis factor of 37 µM.

At Tumor necrosis factor, `CCOC(=O)CCCn1cnc2ccc(Cl)cc2c1=O` showed an IC50 of over 25 µM.

For `CCOC(=O)CCCn1c(Nc2ccc(Br)cc2)nc2cc(OC)c(OC)cc2c1=O`, the IC50 against Tumor necrosis factor was over 50 µM.

In turn, `CCOC(=O)CCCOc1nc(Nc2ccccc2)nc2cc(OC)c(OC)cc12` registered an IC50 against Tumor necrosis factor of over 25 µM.

At Tumor necrosis factor, `CCOC(=O)CCCn1cnc2cccc(Cl)c2c1=O` returned an IC50 of over 25 µM.

Turning to `CCOC(=O)CCCn1cnc2cc(F)ccc2c1=O`, on Tumor necrosis factor, the IC50 was over 25 µM.

Regarding `CCOC(=O)CCCn1cc([N+](=O)[O-])c2cc(OC)c(OC)cc2c1=O`, the IC50 against Tumor necrosis factor stood at 35 µM.

Take `CCOC(=O)CCCN1CNc2ccc(N)cc2C1=O`: the IC50 is over 100 µM in the assay with Jurkat and 10 µM on Tumor necrosis factor.

Turning to `CCOC(=O)CCn1cnc2cc(OC)c(OC)cc2c1=O`, the concentration for half-maximal inhibition (IC50) was over 25 µM in the assay on Jurkat and 9 µM against Tumor necrosis factor.

As to `CCOC(=O)CCCn1cc(CN)c2cc(OC)c(OC)cc2c1=O`, the figures for the IC50 in the assay with Jurkat and at Tumor necrosis factor were 7 µM and 13 µM, respectively.

For `CCOC(=O)CCCn1ccc2ccccc2c1=O`, the figures for the IC50 in the assay on Jurkat and against Tumor necrosis factor were over 50 µM and 5 µM, respectively.

On to `CCOC(=O)CCCCn1ccc2cc(OC)c(OC)cc2c1=O`, for which the results for the IC50 in the assay with Jurkat and against Tumor necrosis factor were 22 µM and 21 µM, respectively.

As for `CNC(=O)CCCn1cc(Br)c2cc(OC)c(OC)cc2c1=O`, on Tumor necrosis factor, the IC50 was over 100 µM.

For `CCOC(=O)CCCn1cc(C(C)=O)c2cc(OC)c(OC)cc2c1=O`, the IC50 in the assay with Jurkat turned out to be 47 µM; on Tumor necrosis factor, 15 µM.

Turning to `CCOC(=O)CCCn1c(N=[N+]=[N-])nc2cc(OC)c(OC)cc2c1=O`, the IC50 with Jurkat was over 25 µM; against Tumor necrosis factor it was 14 µM.

For the molecule `COc1cc2ccn(CCCC(=O)OCCN3CCOCC3)c(=O)c2cc1OC`, the values for the IC50 in the assay on Jurkat and at Tumor necrosis factor were over 100 µM and 10 µM, respectively.

Consider `CCOC(=O)CCCn1cnc2ccc(N)cc2c1=O`, for which the figures for the IC50 in the assay with Jurkat and against Tumor necrosis factor were over 50 µM and 4 µM, respectively.

As to `CNC(=O)CCCn1ccc2cc(OC)c(OC)cc2c1=O`, the IC50 against Tumor necrosis factor was over 100 µM.

For `CCOC(=O)CCCn1cnc2ccccc2c1=O`, on Tumor necrosis factor, the IC50 is over 25 µM.

As to `COc1cc2ccnc(Nc3cccc(Br)c3)c2cc1OC`, on Tumor necrosis factor, the IC50 is 37 µM.

The molecule `CCOC(=O)CCCn1c(Nc2ccccc2)nc2cc(OC)c(OC)cc2c1=O` showed an IC50 at Tumor necrosis factor of over 25 µM.

Consider `COc1cc2ccnc(NCCO)c2cc1OC`, for which the half-inhibitory concentration (IC50) on Tumor necrosis factor was determined as 55 µM.

For the molecule `CCCn1c(=O)n(CCCC(=O)OCC)c(=O)c2nccnc21`, the IC50 with Jurkat was over 25 µM; against Tumor necrosis factor it was 3 µM.

With `CCOC(=O)CCCn1ccc2cc(O)c(O)cc2c1=O`, the IC50 amounted to 47 µM with Jurkat and 2 µM at Tumor necrosis factor.

At Tumor necrosis factor, `CCOC(=O)CCCn1cnc2cc(OC)c(OC)c(NC(C)=O)c2c1=O` returned a concentration for half-maximal inhibition (IC50) of over 100 µM.

In the case of `CCOC(=O)CCCn1cnc2cc(OC)c(OC)c(N=[N+]=[N-])c2c1=O`, on Tumor necrosis factor, the IC50 is over 25 µM.

At Tumor necrosis factor, `CCOC(=O)CCCOc1nc(Cl)nc2cc(OC)c(OC)cc12` showed an IC50 of 68 µM.

As to `CCOC(=O)CCCn1cnc2cc(OC)c(OC)c([N+](=O)[O-])c2c1=O`, the IC50 with Jurkat is over 25 µM; at Tumor necrosis factor, 11 µM.

As to `CCOC(=O)CCCn1cnc2cc(O)c(O)cc2c1=O`, on Tumor necrosis factor, the IC50 worked out at 48 µM.

With `CCOC(=O)CCCn1c(N)nc2cc(OC)c(OC)cc2c1=O`, on Tumor necrosis factor, the IC50 was over 25 µM.

In turn, `CCOC(=O)CCCn1cnc2cc(OC)c(OC)c(N)c2c1=O` [listing 2 of 2 here] returned an IC50 against Tumor necrosis factor of 15 µM.

`COc1cc2ccnc(Nc3cccc(Cl)c3)c2cc1OC` came in with a concentration for half-maximal inhibition (IC50) on Tumor necrosis factor of 33 µM.

Take `CCOC(=O)CCn1ccc2cc(OC)c(OC)cc2c1=O`: half-maximal inhibition against Tumor necrosis factor (IC50) was put at 50 µM.

`CCOC(=O)CCCn1cc(Br)c2cc(OC)c(OC)cc2c1=O` returned an IC50 on Tumor necrosis factor of 51 µM.

As to `CCOC(=O)CCCn1ccc2cc(OC(C)=O)c(OC(C)=O)cc2c1=O`, the IC50 in the assay on Jurkat is 40 µM.

As for `CCOC(=O)CCCn1cnc2cc([N+](=O)[O-])ccc2c1=O`, the 50% inhibitory concentration (IC50) against Tumor necrosis factor is over 25 µM.

With `COc1cc2ccnc(Nc3ccc(Br)cc3)c2cc1OC`, the IC50 against Tumor necrosis factor was determined as 38 µM.

As for `CCOC(=O)CCCn1cnc2ccc(F)cc2c1=O`, the IC50 against Tumor necrosis factor was over 25 µM.

Source of the values: ChEMBL document CHEMBL1132644, “Substituted isoquinolines and quinazolines as potential antiinflammatory agents. Synthesis and biological evaluation of inhibitors of tumor necrosis factor alpha” (J Med Chem, 1999).
